In paper PMC7485944 (Clinical and Translational Science, 2020):
Values joined by “and” are separate entries in the source; they are usually repeats but may differ in a detail not shown here. Identical values can stand only once. Like-named read-outs stand apart in the source and are kept apart here.

Tests used:
OATP1B1 [1] = settings: following a single 600 mg dose; cited from earlier work
OATP1B3 [2] = settings: following a single 600 mg dose; cited from earlier work
OATP2B1 = settings: cited from earlier work
[3] = format: in vivo, human
Procedure, shortened: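 Same crossover dosing (saline or 600 mg inhibitor i.v. over 30 min, then 4 mg s.c. fasting). Plasma was sampled from 5 min to 36 h post-dose and stored at −25°C. Quantification used validated LC-MS/MS (LLOQ 1.00 ng/mL; linear 1.00–2,000 ng/mL). Noncompartmental analysis: AUC0–t by linear trapezoidal rule; AUC0–∞ adds Ct/λz; CL/F = Dose/AUC0–∞. Treatment effect given as geometric mean ratios with 90% CI.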

[4] = Safety and tolerability evaluation of study treatments in healthy subjects; format: in vivo, human; settings: for Number of AEs reported: 14 subjects
Procedure, shortened: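 Randomized, double-blind, two-period crossover in healthy adults with a 7–10 day washout. Each period gave 100 mL saline or 600 mg OATP inhibitor i.v. over 30 min, with bags and lines covered. This was followed by 4 mg test compound s.c. in the thigh under fasting. Monitoring throughout covered AEs, serious AEs, physical exam, vital signs, 12-lead ECG, body weight, clinical chemistry, hematology and coagulation.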

OATP1B1 [5] = settings: in vitro; ref Idorsia Pharmaceuticals, data on file; cited from earlier work
OATP1B3 [6] = settings: in vitro; ref Idorsia Pharmaceuticals, data on file; cited from earlier work
MRP2 = settings: in vitro; ref Idorsia Pharmaceuticals, data on file; cited from earlier work
[7] = ref Idorsia Pharmaceuticals, data on file; cited from earlier work
[8] = cited from earlier work
platelet inhibition = settings: single s.c. doses of 8 and 16 mg, postdose; cited from earlier work
[9] = cited from earlier work; remark: listed apart in the source
[10] = cited from earlier work; remark: listed apart in the source
[11] = 600 mg rifampin i.v. before 4 mg selatogrel s.c.
[12] = Treatment A: placebo + 4 mg selatogrel s.c., n = 13
[13] = Treatment B: 600 mg rifampin i.v. + 4 mg selatogrel s.c., n = 13
[14] = treatment B (rifampin) / A (placebo), n = 13

For `CO[C@H]1/C=C/O[C@@]2(C)Oc3c(C)c(O)c4c(O)c(c(/C=N/N5CCN(C)CC5)c(O)c4c3C2=O)NC(=O)/C(C)=C\C=C\[C@H](C)[C@H](O)[C@@H](C)[C@@H](O)[C@@H](C)[C@H](OC(C)=O)[C@@H]1C` [rifampin], the “Inhibition of OATP1B1” value (OATP1B1 [1]) is given as “potent inhibitor”, the “Inhibition of OATP1B3” value (OATP1B3 [2]) is given as “potent inhibitor” and the “Inhibition of OATP2B1” value (OATP2B1) is given as “not a potent inhibitor”.
With `CCCCOC(=O)N1CCN(C(=O)[C@H](CP(=O)(O)O)NC(=O)c2cc(N3CC[C@H](OC)C3)nc(-c3ccccc3)n2)CC1` [selatogrel, 4‐((R)‐2‐{[6‐((S)‐3‐Methoxypyrrolidin‐1‐yl)‐2‐phenylpyrimidine‐4‐carbonyl]amino}‐ 3‐phosphonopropionyl)piperazine‐1‐carboxylic Acid Butyl Ester] the “Decrease of CL/F with rifampin” value [3, 11] was ~ 30%, the “Decrease of Vd/F with rifampin” value [3, 11] was ~ 30% and the “Increase of AUC0–t with rifampin compared with placebo” value [3, 11] was 44%. For the same compound, the “Increase of AUC0–∞ with rifampin compared with placebo” value [3, 11] was 43% and ~40%, the “Increase of Cmax with rifampin compared with placebo” value [3, 11] was 19% and ~ 20% and the “AUC0–t, geometric mean” value [3, 12] was 273.7 ng·h/mL. For the same compound, the “AUC0–∞, geometric mean” value [3, 12] was 279.8 ng·h/mL, the “CL/F, geometric mean” value [3, 12] was 14.3 L/h and the “AUC0–t, geometric mean” value [3, 13] was 392.6 ng·h/mL. The “AUC0–∞, geometric mean” value [3, 13] was 398.7 ng·h/mL, the “CL/F, geometric mean” value [3, 13] was 10.0 L/h and the “AUC0–t, geometric mean ratio B/A” value [3, 14] was 1.44. For the same compound, the “AUC0–∞, geometric mean ratio B/A” value [3, 14] was 1.43, the “CL/F, geometric mean ratio B/A” value [3, 14] was 0.70 and the “Cmax, geometric mean ratio B/A” value [3, 14] was 1.19. The “Vd/F, geometric mean ratio B/A” value [3, 14] was 0.68, the “t 1/2, geometric mean ratio B/A” value [3, 14] was 0.97 and the “Intensity of AEs” value ([4]; both treatment periods) was “mild”. For the same compound, the “Serious adverse events or AEs leading to discontinuation” value ([4]; both treatment periods) was “No serious adverse events or AEs leading to study discontinuation”, the “Overall safety and tolerability” value ([4]; selatogrel 4 mg s.c. after rifampin or matching placebo) was “safe and well‐tolerated” and the “Number of AEs reported” value ([4]; selatogrel 4 mg s.c. with 600 mg rifampin i.v. (treatment B)) was 17. The “Number of AEs reported” value ([4]; selatogrel 4 mg s.c. with placebo (treatment A)) was 8, the “Number of AEs considered related to study treatment” value ([4]; treatment period A (placebo + selatogrel)) was 1 and the “Substrate of OATP1B1” value (OATP1B1 [5]) was “substrate”. The “Substrate of OATP1B3” value (OATP1B3 [6]) was “substrate”, the “Substrate of MRP2” value (MRP2) was “substrate” and the transcellular permeability [7] was 0.2 10^−6 cm/seconds. For the same compound, the Exposure dose proportionality ([8]; dose range 1–32 mg) was “dose‐proportional exposure”, the “Safety and tolerability in single-ascending dose study” value ([8]; dose range 1–32 mg) was “safe and well‐tolerated” and the “Time of absorption after s.c. administration” value ([8]; s.c.) was 30 to 45 min. For the same compound, the elimination half-life ([8]; s.c.) was 2 to 9 h, the “Time to reversal of pharmacodynamic effect” value (platelet inhibition) was ≤ 24 h and the Plasma protein binding [9] was “highly bound to plasma proteins”. For the same compound, the Route of elimination [10] was “mainly eliminated unchanged via the biliary route”.
